Results on nine compounds are retold here after article PMC6300088 (Pharmaceutical Biology, 2018).

Structures are written as SMILES. Values after ≈ are worked out from the molar mass of the structure shown. Where two headings read alike, the source gives them in different places. A value given as a limit tells only on which side of the number the result lay.

The test system of data set [1] is MCF7MX (BCRP overexpressing human epithelial breast cancer cell line). Particulars: read-out: IC50 against MCF7MX; ref Mirzaei et al. [2017]; cited from earlier work.
Data set [2] concerns L5178Y human ABCB1-transfected subline (MDR). Nature of the data set: Antiproliferative effect. The settings on record: 72 h, read-out: AA on MDR cells (IC50). The data set is classed as cell-based, mouse.
For data set [3], the system named is L5178Y mouse T-cell lymphoma cells: parent, PAR cells. Put plainly: Cytotoxic effect. The class given is cell-based. The settings on record: 24 h; for IC50: Mus musculus, L5178Y, read-out: CA on PAR cells (IC50).
In data set [4] the test system is L5178Y human ABCB1-transfected subline (MDR). Nature of the data set: Cytotoxic effect. Particulars: 24 h; for IC50: L5178Y, read-out: CA on MDR cells (IC50); for CA on MDR cells (IC50): cytotoxic activity, MTT, mean ± SD, n = 3. The data set is classed as cell-based, mouse.
The test system of data set [5] is L5178Y mouse T-cell lymphoma cells: parent, PAR cells. Put plainly: Antiproliferative effect. Particulars: 72 h, read-out: AA on PAR cells (IC50). The data set is classed as cell-based.
Data set [6] deals with multidrug resistant mouse T-lymphoma cells overexpressing the ABCB1 transporter. Nature of the data set: Checkerboard combination assay with doxorubicin. The class given is cell-based. Particulars: MDR cells. An outline of the steps:
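L5178Y mouse T-lymphoma cells transfected with human ABCB1 (MDR), 6 × 10^3 per well in McCoy's 5A. Checkerboard layout with doxorubicin diluted horizontally (final concentration stated as 17.242 μM) and test compound diluted vertically. Incubated 72 h at 37 °C in 5% CO2. MTT added (5 mg/mL stock) for 4 h at 37 °C, then 10% SDS in 0.01 M HCl overnight at 37 °C.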

The next data set has as its system ABCB1 (P-glycoprotein). The data set is classed as cell-based, human. The settings on record: for FL-1 (mean fluorescence intensity of the cells): MDR cells, rhodamine 123; for FAR (fluorescence activity ratio): rhodamine 123 retention.
Data set [7] deals with NIH/3T3 mouse embryonic fibroblast cell line. Nature of the data set: Cytotoxic effect. The class given is cell-based. Particulars: cytotoxic activity on normal murine fibroblasts, 24 h, MTT, mean ± SD, n = 3.
The subject of data set [8] is HCT-15 (colon cancer) cells. The settings on record: HCT-15 cells; ref Kim et al. [2007]; cited from earlier work.
Another data set has as its system HL-60/MX2 (MDR). Particulars: read-out: IC50 against HL-60/MX2; ref Kubrak et al. [2017]; cited from earlier work.
Data set [9] has as its system CEM/C1 (lymphoblastic leukaemia). The settings on record: read-out: IC50 against CEM/C1; ref Kubrak et al. [2017]; cited from earlier work.

As for `COc1c2occc2cc2ccc(=O)oc12` [8-Methoxypsoralen], the IC50 in [1] was 0.0011 ± 0.00091 µM.

With `COc1cccc2c1C(=O)c1c(O)c3c(c(O)c1C2=O)C[C@@](O)(C(=O)CO)C[C@@H]3O[C@H]1C[C@H](N)[C@H](O)[C@H](C)O1` [Doxorubicin, doxorubicin, reference compound], the IC50 in [2] was 0.468 ± 0.065 µM; in data set [3] it was 0.377 ± 0.02 µM; in [4], 7.15 ± 0.358 µM; in [5], 0.054 ± 0.005 µM.

As to `CC1(C)O[C@@H]1COc1c2occc2cc2ccc(=O)oc12` [Heraclenin (8), heraclenin], the IC50 in [2] stood at 46.5 ± 1.22 µM; in data set [3], 65.8 ± 1 µM; in data set [4], 83.9 ± 1.68 µM; in data set [5], 32.7 ± 2.4 µM. The Interaction entry in data set [6] (listed as Heraclenin) was “Slight synergism”; in data set [6] (listed as heraclenin (8)), “slight synergistic effect”. The “FL-1 (mean fluorescence intensity of the cells)” value is recorded as 0.942 in the data set on ABCB1 (P-glycoprotein) (2 µM) and 0.57 with ABCB1 (P-glycoprotein) (20 µM). Moreover, the “FAR (fluorescence activity ratio)” value with ABCB1 (P-glycoprotein) (2 µM) turned out to be 1.29; in the data set with ABCB1 (P-glycoprotein) (20 µM) it was 0.78.

Regarding `CC(C)(O)[C@H](O)COc1c2occc2cc2ccc(=O)oc12` [Heraclenol (9), heraclenol], the IC50 is 46.6 ± 0.47 µM in data set [2], > 100 µM in data set [3], > 100 µM in data set [4] and 52.3 ± 2.12 µM in [5]. Besides, the “CA on PAR cells (IC50)” value in [3] (cytotoxic activity, MTT, mean ± SD, n = 3) was “no toxic effects”. In addition, the “CA on MDR cells (IC50)” value in [4] is given as “no toxic effects”. Besides, the “FL-1 (mean fluorescence intensity of the cells)” value in the data set with ABCB1 (P-glycoprotein) (2 µM) worked out at 0.995. Further, the results for the “FAR (fluorescence activity ratio)” value in the data set with ABCB1 (P-glycoprotein) (2 µM) and in the data set with ABCB1 (P-glycoprotein) (20 µM) were 1.37 and 1.30, respectively.

Regarding `CC(C)=CCOc1c2occc2cc2ccc(=O)oc12` [Imperatorin (6), imperatorin], the IC50 in data set [2] is 42.2 ± 0.88 µM; in data set [3], 52.6 ± 4.19 µM; in data set [4] it was > 100 µM; in data set [5], 36.1 ± 0.91 µM. The “CA on NIH/3T3 cells (IC50)” value in data set [7] was “no toxic activity”. Moreover, the “CA on MDR cells (IC50)” value in [4] is listed as “without any toxicity”. Also, the “FL-1 (mean fluorescence intensity of the cells)” value amounted to 0.727 with ABCB1 (P-glycoprotein) (2 µM) and 0.783 in the data set with ABCB1 (P-glycoprotein) (20 µM). Moreover, the “FAR (fluorescence activity ratio)” value came out at 0.62 in the data set with ABCB1 (P-glycoprotein) (2 µM) and 0.66 in the data set with ABCB1 (P-glycoprotein) (20 µM).

As to `CC1(C)O[C@H]1COc1c2ccoc2cc2oc(=O)ccc12` [Oxypeucedanin (3), oxypeucedanin], the IC50 in data set [2] amounted to 28.9 ± 0.73 µM; in data set [3], 40.3 ± 0.63 µM; in [4] it was 66.7 µM; in [5], 26 ± 1.27 µM. The Interaction result in data set [6] (listed as Oxypeucedanin) is “Slight synergism”; in data set [6] (listed as oxypeucedanin (3)), “slight synergistic effect”. Moreover, the “ED50, cell proliferation” value in data set [8] is 3.4 ± 0.3 µg/mL (≈ 11.9 µM). The “FL-1 (mean fluorescence intensity of the cells)” value worked out at 0.9 with ABCB1 (P-glycoprotein) (2 µM) and 2.62 with ABCB1 (P-glycoprotein) (20 µM). For the same compound, the “FAR (fluorescence activity ratio)” value with ABCB1 (P-glycoprotein) (2 µM) is 0.76; in the data set with ABCB1 (P-glycoprotein) (20 µM), 2.22; with ABCB1 (P-glycoprotein) (20 µM, listed as oxypeucedanin (3)), “moderate ABCB1 inhibiting effect”.

As for `COc1cc2c(cc1OC)CN(CCc1ccc(NC(=O)c3cc(OC)c(OC)cc3NC(=O)c3cnc4ccccc4c3)cc1)CC2` [Tariquidar, tariquidar, reference compound], in the data set with ABCB1 (P-glycoprotein) (0.02 µM), the “FL-1 (mean fluorescence intensity of the cells)” value was 119 and the “FAR (fluorescence activity ratio)” value was 100.68. For the same compound, the “FAR (fluorescence activity ratio)” value in the data set with ABCB1 (P-glycoprotein) (0.02 µM, listed as tariquidar) is on record as 100.

Regarding `COc1c2ccoc2c(OC)c2oc(=O)ccc12` [isopimpinellin], the IC50 in the data set with HL-60/MX2 (MDR) was 26 ± 5.7 µM.

For `COc1c2ccoc2c(OCC=C(C)C)c2oc(=O)ccc12` [phellopterin], in data set [9], the IC50 is 8 ± 4 µM.
